The values that follow come from ChEMBL document CHEMBL1152646, “Synthesis, molecular docking and biological evaluation of metronidazole derivatives as potent Helicobacter pylori urease inhibitors” (Bioorg Med Chem, 2009).

The source made the active and inactive calls. The rule behind the calls is not given here.

Urease subunit alpha/Urease subunit beta (Helicobacter pylori (strain ATCC 700392 / 26695) (Campylobacterpylori)), sequence (P14916 whole entry, looked up): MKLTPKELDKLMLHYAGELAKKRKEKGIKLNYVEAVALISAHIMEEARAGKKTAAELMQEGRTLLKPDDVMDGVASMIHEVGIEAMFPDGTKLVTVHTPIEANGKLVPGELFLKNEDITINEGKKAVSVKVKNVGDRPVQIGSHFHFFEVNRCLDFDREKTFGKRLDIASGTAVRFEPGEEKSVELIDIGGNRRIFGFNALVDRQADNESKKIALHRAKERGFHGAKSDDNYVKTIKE
Urease subunit alpha/Urease subunit beta (Helicobacter pylori (strain ATCC 700392 / 26695) (Campylobacterpylori)), sequence (P69996 whole entry, looked up): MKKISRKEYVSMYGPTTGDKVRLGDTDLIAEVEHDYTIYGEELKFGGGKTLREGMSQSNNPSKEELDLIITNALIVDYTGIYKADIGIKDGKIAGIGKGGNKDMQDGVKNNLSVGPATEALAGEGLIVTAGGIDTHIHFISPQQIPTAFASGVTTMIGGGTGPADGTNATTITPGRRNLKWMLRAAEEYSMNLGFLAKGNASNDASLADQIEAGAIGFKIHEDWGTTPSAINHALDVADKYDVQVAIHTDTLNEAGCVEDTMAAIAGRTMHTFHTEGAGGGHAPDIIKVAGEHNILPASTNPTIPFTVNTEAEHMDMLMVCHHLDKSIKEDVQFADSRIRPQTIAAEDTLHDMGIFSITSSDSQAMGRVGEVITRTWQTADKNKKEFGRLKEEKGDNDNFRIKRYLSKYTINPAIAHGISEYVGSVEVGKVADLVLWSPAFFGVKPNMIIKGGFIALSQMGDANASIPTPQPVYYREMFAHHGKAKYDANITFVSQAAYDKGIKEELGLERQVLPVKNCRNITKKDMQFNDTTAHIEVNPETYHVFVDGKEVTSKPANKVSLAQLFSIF
Urease subunit alpha/Urease subunit beta, sequence (P69996 whole entry): as the sequence (P69996 whole entry, looked up) above
Urease subunit alpha/Urease subunit beta, sequence (P14916 whole entry, further chain): as the sequence (P14916 whole entry, looked up) above

One assay addresses Urease subunit alpha/Urease subunit beta (Helicobacter pylori (strain ATCC 700392 / 26695) (Campylobacterpylori), UniProt P69996). The assay can be described thus: Inhibition of Helicobacter pylori ATCC 43504 urease assessed as ammonia production after 3 hrs by indophenol method. In outline:
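Crude urease came from H. pylori grown 24 h at 37 °C, microaerobic, in brucella broth with 10% heat-inactivated horse serum. Cells were PBS-washed, frozen at -80 °C, sonicated 60 s in water with protease inhibitors, and mixed 1:1 with glycerol. Enzyme (4 U) and compound were preincubated at room temperature. Percent inhibition was screened at 1 mM; IC50 came from dose–response curves (≥3 experiments, mean S.D.).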
With `Cc1ncc([N+](=O)[O-])n1CCOC(=O)c1cc(Br)ccc1OCCn1c([N+](=O)[O-])cnc1C`, the IC50 was 26 µM.

For the molecule `Cc1ncc([N+](=O)[O-])n1CCOC(=O)c1cc(Cl)ccc1OCCn1c([N+](=O)[O-])cnc1C`, the IC50 worked out at 12 µM.

The target of another assay is Urease subunit alpha/Urease subunit beta (Helicobacter pylori (strain ATCC 700392 / 26695) (Campylobacterpylori)) (UniProt P69996+P14916). The assay can be described thus: Inhibition of Helicobacter pylori ATCC 43504 urease assessed as ammonia production at 1 mM after 3 hrs by indophenol method. Summed up:
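Crude urease from H. pylori ATCC 43504 grown 24 h at 37 °C microaerobically in brucella broth with 10% heat-inactivated horse serum; cells PBS-washed, stored at -80 °C, sonicated 60 s in water with protease inhibitors, extract mixed 1:1 with glycerol. Enzyme (4 U) preincubated 3 h at room temperature with compound; ammonia measured by indophenol method; percent inhibition.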
On to `Cc1ncc([N+](=O)[O-])n1CCOC(=O)c1ccc(Cl)cc1OCCn1c([N+](=O)[O-])cnc1C`, for which the inhibition was 82.2%.

In the case of `Cc1ccc(OCCn2c([N+](=O)[O-])cnc2C)c(C(=O)OCCn2c([N+](=O)[O-])cnc2C)c1`, the inhibition came to 48.4%. As for `Cc1ccc(C(=O)OCCn2c([N+](=O)[O-])cnc2C)c(OCCn2c([N+](=O)[O-])cnc2C)c1`, the inhibition is 38.3%. As for `Cc1ncc([N+](=O)[O-])n1CCOc1c(Br)cc(Br)cc1C(=O)O`, the inhibition stood at 56.1%. For `Cc1ncc([N+](=O)[O-])n1CCOc1c(I)cc(I)cc1C(=O)O`, the inhibition was 53.9%. Consider `Cc1ccc(C(=O)O)c(OCCn2c([N+](=O)[O-])cnc2C)c1`, for which the inhibition entry was “inactive”. Turning to `Cc1cccc(C(=O)OCCn2c([N+](=O)[O-])cnc2C)c1OCCn1c([N+](=O)[O-])cnc1C`, the inhibition was 42.1%.

For `Cc1ncc([N+](=O)[O-])n1CCOC(=O)c1cc(I)ccc1OCCn1c([N+](=O)[O-])cnc1C`, the inhibition worked out at 78.7%. Take `Cc1ncc([N+](=O)[O-])n1CCOC(=O)c1cc(Br)ccc1OCCn1c([N+](=O)[O-])cnc1C`: the inhibition worked out at 93.9%. `Cc1ccc(S(=O)(=O)OCCn2c([N+](=O)[O-])cnc2C)cc1`: the inhibition turned out to be 78.1%. Same read-out and setting: next, `Cc1ncc([N+](=O)[O-])n1CCOC(=O)c1cc(Cl)ccc1OCCn1c([N+](=O)[O-])cnc1C`: 95.3%; `Cc1ncc([N+](=O)[O-])n1CCOC(=O)c1cc(S(=O)(=O)O)ccc1OCCn1c([N+](=O)[O-])cnc1C`: 61.2%.

As for `Cc1ncc([N+](=O)[O-])n1CCOc1c(Cl)cc(Cl)cc1C(=O)O`, the inhibition was 56.8%. Regarding `Cc1ncc([N+](=O)[O-])n1CCO`, the inhibition result was “inactive”. With `Cc1ncc([N+](=O)[O-])n1CCOc1cc(N)ccc1C(=O)O`, the inhibition turned out to be 38.3%.
